From PMC5030192 (International journal of pharmaceutics, 2016)
In brackets after ≈: the same amount, converted by molar mass. Square brackets hold non-standard residues; d marks the D form. Peptide text beside a SMILES is read from it. Sar = CNCC(=O)O

Columns and labels:
[1] = test system: PepT1; assay: [3H]-GlySar uptake, interaction with peptide transporter; type: cell-based
Method in brief: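 Monolayers grown to 80–90% confluency (6–7 days after seeding 3 × 10⁶ cells) were washed thrice in DPBS pH 7.4 at 37°C. They were then incubated 30 min at 37°C with [3H]-GlySar in DPBS plus test compound (25µM) or cold GlySar (10mM). Ice-cold stop wash, lysis in 0.1% Triton-X/0.3% NaOH overnight, scintillation counting; uptake normalised to protein. n=4, mean ± S.D., Student t-test.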

[2] = target: P-gp (Homo sapiens, UniProt P08183); assay: [3H]-LPV cellular uptake in MDCK-MDR1 cells; type: cell-based
P-gp, sequence (P08183 whole entry): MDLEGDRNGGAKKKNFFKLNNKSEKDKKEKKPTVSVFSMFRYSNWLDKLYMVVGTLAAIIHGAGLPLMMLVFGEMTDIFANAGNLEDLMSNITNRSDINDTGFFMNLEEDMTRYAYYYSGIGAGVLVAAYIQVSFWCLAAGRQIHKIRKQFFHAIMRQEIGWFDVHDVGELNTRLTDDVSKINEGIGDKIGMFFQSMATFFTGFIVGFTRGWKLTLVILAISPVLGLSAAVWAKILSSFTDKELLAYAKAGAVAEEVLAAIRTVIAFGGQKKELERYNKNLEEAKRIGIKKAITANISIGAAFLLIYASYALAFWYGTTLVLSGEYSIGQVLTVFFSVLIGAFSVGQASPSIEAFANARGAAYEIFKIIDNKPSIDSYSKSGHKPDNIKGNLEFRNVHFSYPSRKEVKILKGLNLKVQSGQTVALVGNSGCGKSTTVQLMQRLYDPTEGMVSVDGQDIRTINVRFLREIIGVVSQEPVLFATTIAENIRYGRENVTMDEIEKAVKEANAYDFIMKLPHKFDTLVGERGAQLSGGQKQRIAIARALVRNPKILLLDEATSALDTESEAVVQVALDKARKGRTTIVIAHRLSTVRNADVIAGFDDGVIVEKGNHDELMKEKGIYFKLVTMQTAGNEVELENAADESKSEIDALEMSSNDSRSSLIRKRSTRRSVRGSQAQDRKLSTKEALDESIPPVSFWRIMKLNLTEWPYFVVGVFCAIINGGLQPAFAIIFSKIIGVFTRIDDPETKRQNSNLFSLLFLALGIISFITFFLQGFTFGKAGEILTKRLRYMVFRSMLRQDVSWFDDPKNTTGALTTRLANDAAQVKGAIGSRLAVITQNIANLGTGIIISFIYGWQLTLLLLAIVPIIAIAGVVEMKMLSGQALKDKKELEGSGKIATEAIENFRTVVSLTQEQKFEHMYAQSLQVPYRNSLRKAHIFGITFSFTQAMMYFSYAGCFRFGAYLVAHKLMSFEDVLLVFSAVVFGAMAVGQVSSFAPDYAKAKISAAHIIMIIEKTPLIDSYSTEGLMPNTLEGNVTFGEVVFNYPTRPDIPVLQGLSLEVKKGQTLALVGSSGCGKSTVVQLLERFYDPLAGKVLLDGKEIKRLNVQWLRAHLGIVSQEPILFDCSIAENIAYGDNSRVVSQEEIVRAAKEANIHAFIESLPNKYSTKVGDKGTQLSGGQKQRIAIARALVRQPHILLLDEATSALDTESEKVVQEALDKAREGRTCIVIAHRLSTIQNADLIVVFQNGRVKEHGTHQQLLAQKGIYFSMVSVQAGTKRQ

[3] = test system: PHT1; assay: [3H]-His uptake, interaction with peptide/histidine transporter; type: cell-based; conditions: 25µM; MDCK-MDR1, MDCK-MRP2, Caco-2
[4] = test system: MDCKII-WT cells; assay: MTS based cytotoxicity assay
[5] = ref Patel, 2014, cited from earlier work
[6] = target: MRP2 (Homo sapiens, UniProt Q92887); assay: [3H]-LPV cellular uptake in MDCK-MRP2 cells; type: cell-based
MRP2, sequence (Q92887 whole entry): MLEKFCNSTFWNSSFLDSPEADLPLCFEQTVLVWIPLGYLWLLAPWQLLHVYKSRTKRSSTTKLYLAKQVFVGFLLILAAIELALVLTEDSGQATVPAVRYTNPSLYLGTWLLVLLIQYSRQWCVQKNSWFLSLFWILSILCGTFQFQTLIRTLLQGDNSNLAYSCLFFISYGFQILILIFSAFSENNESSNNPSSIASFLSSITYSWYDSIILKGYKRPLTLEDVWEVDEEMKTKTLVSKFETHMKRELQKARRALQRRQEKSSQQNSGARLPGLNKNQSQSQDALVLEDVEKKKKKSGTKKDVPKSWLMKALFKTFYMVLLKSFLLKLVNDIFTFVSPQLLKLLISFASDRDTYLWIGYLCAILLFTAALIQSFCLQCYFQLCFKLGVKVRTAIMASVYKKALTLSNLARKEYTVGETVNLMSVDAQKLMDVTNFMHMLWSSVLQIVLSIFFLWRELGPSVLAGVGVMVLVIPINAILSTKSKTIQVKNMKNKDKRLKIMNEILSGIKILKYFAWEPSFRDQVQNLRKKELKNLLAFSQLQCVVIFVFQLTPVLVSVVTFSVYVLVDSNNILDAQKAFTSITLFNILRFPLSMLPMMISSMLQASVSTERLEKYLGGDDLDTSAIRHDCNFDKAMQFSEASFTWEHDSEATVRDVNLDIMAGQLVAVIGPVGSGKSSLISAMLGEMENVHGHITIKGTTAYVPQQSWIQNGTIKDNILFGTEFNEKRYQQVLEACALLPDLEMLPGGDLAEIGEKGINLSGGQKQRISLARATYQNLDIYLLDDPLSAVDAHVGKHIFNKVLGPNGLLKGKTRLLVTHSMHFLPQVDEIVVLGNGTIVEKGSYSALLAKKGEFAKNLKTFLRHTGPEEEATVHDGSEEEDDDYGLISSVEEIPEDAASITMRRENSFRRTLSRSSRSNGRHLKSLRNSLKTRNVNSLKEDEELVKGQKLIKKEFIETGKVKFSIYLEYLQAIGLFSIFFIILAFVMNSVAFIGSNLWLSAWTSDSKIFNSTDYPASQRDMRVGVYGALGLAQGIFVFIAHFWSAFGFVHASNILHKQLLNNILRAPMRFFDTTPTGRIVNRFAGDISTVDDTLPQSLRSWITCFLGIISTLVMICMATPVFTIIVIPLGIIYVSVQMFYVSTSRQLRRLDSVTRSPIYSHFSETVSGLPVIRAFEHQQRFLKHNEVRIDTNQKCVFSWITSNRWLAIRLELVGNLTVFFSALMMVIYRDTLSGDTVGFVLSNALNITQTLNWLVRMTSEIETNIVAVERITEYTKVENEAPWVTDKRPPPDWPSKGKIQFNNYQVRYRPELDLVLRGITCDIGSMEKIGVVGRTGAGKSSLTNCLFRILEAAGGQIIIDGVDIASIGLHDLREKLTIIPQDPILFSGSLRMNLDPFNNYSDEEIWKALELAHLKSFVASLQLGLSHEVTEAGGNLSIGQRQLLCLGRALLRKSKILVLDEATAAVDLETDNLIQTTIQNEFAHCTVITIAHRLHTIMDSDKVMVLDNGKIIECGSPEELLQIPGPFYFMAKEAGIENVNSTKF

[7] = Solubility studies in distilled deionized water; type: physicochemical; conditions: thermodynamic from solid

CN(CC(=O)O)C(=O)CN [GlySar, Glycylsarcosine] (H-Gly-[Sar]-OH)
reduction in [3H]-GlySar uptake ([1]; all cell lines (MDCK-MDR1, MDCK-MRP2, Caco-2), prodrug 25µM, cold GlySar 10mM): 75%

Cc1cccc(C)c1OCC(=O)N[C@@H](Cc1ccccc1)[C@@H](O)C[C@H](Cc1ccccc1)NC(=O)[C@H](C(C)C)N1CCCNC1=O [LPV, Lopinavir]
[3H]-LPV uptake with increasing concentrations of unlabelled compound [2]: dramatically elevated | variation in [3H]-L-His uptake in presence of compound [3]: no such variation | reduction in number of viable cells ([4]; 100 µM, 4h incubation, MDCK-WT cells): Approximately 13% | reduction in number of viable cells / cell viability ([4]; 200 µM, 4h incubation, MDCK-WT cells): ~36% | Cytotoxicity ([4]; 5–50 µM, 4h incubation, MDCK-WT cells): no cytotoxic effects | mean residential time (MRT) ([5]; LPV itself dosed orally, rats): 3.13 h | mean residential time (MRT) of regenerated LPV ([5]; regenerated after oral Val-Ile-LPV, rats): 10.1 h | Area under the curve (AUC) of administered compound ([5]; single oral dose, Sprague Dawley rats): 177 ± 5 µmol·min/L | [3H]-LPV uptake with increasing concentrations of unlabelled compound [6]: dramatically elevated | variation in [3H]-GlySar uptake in presence of compound ([1]; 25µM, MDCK-MDR1, MDCK-MRP2, Caco-2): no such variation | solubility at 24 h [7]: 49 ± 3 µg/mL (≈ 77.9 µM)

CC(C)(C)CC(C)(C)c1ccc(OCCO)cc1 [Triton-X]
decrease in absorbance compared to negative control ([4]; 0.1% Triton-X, positive control): about 70%
